# Sampled rows, rich in hits. Any-hit rate of the full collection: about 3.1%.
# OX1R antag-1: blocks the human orexin 1 receptor; O43613; CHO/OX1R cells, Fluo-8 calcium fluorescence, orexin A; inhibition, % at 5 µM; 330,000 tested, 0.43% active; AID 434989;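 active = inhibition above its plate's threshold, mean inhibition of all tested compounds on the plate plus 3 SD, cut at about 37% in these data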;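 note: 0% = orexin A challenge wells and 100% = SB-334867-A antagonist wells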
# Target sequence (O43613 whole entry, looked up): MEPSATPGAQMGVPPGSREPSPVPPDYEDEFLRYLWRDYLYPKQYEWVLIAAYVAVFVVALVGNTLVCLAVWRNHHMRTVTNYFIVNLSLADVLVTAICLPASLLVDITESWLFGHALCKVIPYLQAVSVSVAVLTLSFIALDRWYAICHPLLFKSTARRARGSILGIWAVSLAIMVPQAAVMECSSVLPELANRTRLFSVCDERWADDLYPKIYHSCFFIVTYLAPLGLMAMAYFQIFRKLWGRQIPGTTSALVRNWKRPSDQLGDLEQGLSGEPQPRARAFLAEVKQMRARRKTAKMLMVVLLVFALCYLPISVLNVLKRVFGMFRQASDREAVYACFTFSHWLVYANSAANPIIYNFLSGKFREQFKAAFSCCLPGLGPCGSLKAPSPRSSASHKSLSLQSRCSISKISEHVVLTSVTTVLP
# OX1R antag-2: blocks the human orexin 1 receptor. inhibition, % at 6.6 µM. OX1R-expressing cells, FRET antagonist read-out. AID 485270. 330,000 tested, 1.8% active; in the data active = inhibition mostly above about 38%, no sharp cut-off; inactive = mostly below about 40%;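 note: 0% = agonist challenge alone and 100% = reference antagonist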
# GalR3 antagonist: human GalR3 antagonism; O60755; HEK293 GalR3-CNG cAMP membrane potential fluorescence; galR3 body fused to GalR1 C-terminus; inhibition, % at 3 µM; 360,000 tested, 0.44% active; AID 651719;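 active = inhibition above the screen-wide average plus 3 SD, cut at about 13% in these data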;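 note: forskolin and galanin both at EC90 stimulate the cells; cAMP rise reported by CNG channel membrane potential dye signal; 0% = forskolin plus galanin with DMSO and 100% = forskolin alone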
# CHO parental Ca: counter-screen: ATP calcium response change in parental CHO cells. AID 463079. parental CHO-K1, ATP-induced calcium, Fluo-8 fluorescence. inhibition, % at 5.6 µM. 330,000 tested, 0.63% active;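 active = inhibition above that plate's mean sample inhibition plus 3 SD, cut at about 26% in these data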;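 note: 0% = ATP-challenged DMSO wells and 100% = DMSO wells without ATP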
#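 material = parental CHO cells | also added = ATP as calcium-mobilizing challenge | dosing = single point at 5.6 µM | detection = intracellular calcium via Fluo-8 no-wash fluorescent dye | read-out = % inhibition | benchmarks = low control ATP plus DMSO, high control DMSO only | repeats = one well per compound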
# GPR7 antagonist: antagonists of human GPR7 (neuropeptides B/W receptor 1) | GPR7-expressing cells, fluorescence antagonist assay | inhibition, % at 4.4 µM | 290,000 tested, 1.1% active; in the data active = inhibition above about 16%, passing the limit was not always enough;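 note: cells stimulated with the agonist NPW; 0% = agonist with vehicle and 100% = vehicle without agonist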
# GalR3 conf: GalR3 (human) antagonism, confirmation | shares compounds with GalR3 antagonist | inhibition, % at 3 µM | 1,600 tested, 59% active | HEK293 GalR3 CNG cAMP biosensor, membrane potential fluorescence; galR3 fused to GalR1 carboxy tail; challenged with forskolin and galanin at EC90 | AID 652245;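 active = inhibition above the primary screen's cutoff, the mean inhibition of all screened compounds plus 3 SD, cut at about 13% in these data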;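 note: 0% = forskolin plus galanin and 100% = forskolin alone with DMSO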
# CNG parental: counter-screen for GalR3 antagonists: nonspecific agonists in parental HEK-CNG cells | shares compounds with GalR3 antagonist | HEK293-CNG parental cells, cAMP membrane potential fluorescence; normalised: DMSO wells 0%, forskolin wells 100% | activation, % at 3 µM | 1,600 tested, 10% active; in the data active = activation above about 1.3%
# Starred values were filed as active, the others as inactive; . = not tested or not shown; ! = a repeat was not active.
SMILES,OX1R antag-1,OX1R antag-2,GalR3 antagonist,CHO parental Ca,GPR7 antagonist,GalR3 conf,CNG parental
CCOC(=O)CC1CCCCN1C(=O)c1cc(COc2cccc3cnccc23)on1 (configuration not stated),26,48*,104*,53*,21,111*,0
CC(CCc1ccc(O)cc1)NCc1ccc(Br)cc1 (configuration not stated),-4,-1,31*,-4,5,58*,1
CNc1cnc(-c2ccc(F)c(F)c2F)cn1,.,.,-4,.,.,.,.
CC1(C)CC2CC(C)(CN2S(=O)(=O)c2ccc(C(=O)Nc3cccc(S(=O)(=O)N4CCOCC4)c3)cc2)C1 (configuration not stated),2,7,87*,6,9,115*,-2
Cc1ccc2[nH]c(=O)c(CN(Cc3nnnn3C3CCCC3)C3CCCCC3)cc2c1,-2,16,14*,-21,-8,1,1
CCCN1C(=O)/C(=C/c2ccc(OCC(=O)OCC)cc2)NC1=S,.,.,-13,.,-17,.,.
COc1ccc(CC2(CO)CCN(Cc3cnn(-c4ccc(F)cc4)c3)CC2)cc1,-12,4,17*,-6,2,5,1.5*
Cc1ccc([N+](=O)[O-])cc1S(=O)(=O)N1CCC(C)CC1,2,25,-3,-5,0,.,.
CC1(C)CC(=O)C=C(c2ccccc2-c2cccc(C(N)=O)c2)C1=O,.,.,-5,.,.,.,.
CCOC(=O)N(NC(=O)C(O)(C(C)C)C(C)C)c1ccccc1,-17,5,-5,-10,-2,.,.
CCN(C(=O)c1ccc(C(C)(C)C)cc1)c1nnc(Cn2nnc3ccccc32)s1,69*,64,102*,66*,8,107*,0
O=C(CSC1=Nc2ccccc2C2CC=NN12)Nc1ccc2c(c1)OCO2 (configuration not stated),.,.,20*,.,6,10,0
O=C(CSc1nnnn1-c1cccc(C(=O)O)c1)NC(c1ccccc1)c1ccccc1,6,13,-3,5,-8,.,.
Cc1cc(NCCO)nc(-n2nc(C)cc2C)n1,9,1,13*,0,3,0,0
CCc1c(C)nc2ncnn2c1NCCc1ccc(OC)cc1,10,27,15*,7,22,59*,0
CCC(=O)c1ccc(OCC(=O)O)cc1,.,.,.,.,-12,-2,0
CCN1C(=O)[C@@H]2[C@@H](c3ccc(-c4ccc(Cl)c(Cl)c4)c(OC)c3)N3CCCC[C@@]3(C(=O)OC)[C@@H]2C1=O,-27,23,13*,-19,.,-7,1.9*
Cc1ccc(S(=O)(=O)N2CCN(C(=O)COC(=O)CCOc3ccc(C(C)(C)C)cc3)CC2)cc1,37,19,20*,25,.,20*,-1
COc1cc(/C=N/N2C(=O)CSC2=S)ccc1O,14,21,-3,8,-5,.,.
Cc1ccc(Nc2c(-c3ccc(N4CCOCC4)cc3)nc3cnccn23)cc1,-27,6,16*,-8,-23,6,0
CCOC(=O)C1CCN(C(=O)c2ccc(OCC(=O)Nc3cccc(C(F)(F)F)c3)c(OC)c2)CC1,45*,14,92*,45*,.,107*,0
COc1cc2c(cc1OC)/C(=C/C(C)=O)OC2,.,.,-6,.,.,.,.
CNc1ncnc2c1ncn2[C@@H]1O[C@H](CO)[C@@H](O)[C@H]1O,9,16,77*,-2,.,17*,0
COc1ccc(Cn2c(=O)[nH]c3cc(C(=O)N4CCN(Cc5ccccc5)CC4)ccc3c2=O)cc1,-33,6,65*,-30,-8,88*,0
O=C(CNC(=O)c1ccc(F)cc1)Nc1ccccc1C(F)(F)F,-11,3,14*,-8,12,-3,0
SMILES,OX1R antag-1,OX1R antag-2,GalR3 antagonist,CHO parental Ca,GPR7 antagonist,GalR3 conf,CNG parental
COc1ccc(NC(=O)CSCC(=O)N2CCN(c3cccc(C(F)(F)F)c3)CC2)cc1,2,9,1,-19,.,.,.
Cc1ccc(NC(=S)NCc2ccc3c(c2)OCO3)cc1C,-11,4,-5,-17,-10,.,.
COC(CNS(=O)(=O)c1ccc(S(=O)(=O)N2CCCC2)cc1)OC,-12,23,13*,-8,-3,7,0
O=C(Cc1ccc(Cl)cc1Cl)Nc1ccncc1Cl,1,22,45*,31*,5,67*,1
O=C(NCc1ccco1)C1C(=O)Nc2ccccc2C(=O)N1C1CCCCC1 (configuration not stated),.,.,-9,.,.,.,.
CCC(Sc1nc2n[nH]c(C)c2c(=N)n1-c1cccc(Cl)c1C)C(=O)N(CC)CC (configuration not stated),-4,6,17*,-35,-9,71*,1
Cn1cc(S(=O)(=O)N2CCc3ccccc32)cc1C(=O)NC1CCCCC1,-12,8,.,-5,-13,.,.
COc1ccccc1Oc1ccc2c(c1)C(=O)N(c1cccc3ncccc13)C2=O,.,.,58*,.,0,46*,-1
COC(=O)/C=c1/s/c(=C(/C#N)C(=O)N2CCCCC2)n(-c2ccccc2)c1=O,-19,69,1,-14,-6,.,.
CN(Cc1ccccc1)C(=O)Cn1c(=O)oc2cc(S(=O)(=O)N3CCCC3)ccc21,-14,14,-3,-8,-1,.,.
Cc1coc2cc3oc(=O)c(CCC(=O)NCCCN4CCCC4=O)c(C)c3cc12,-19,14,-1,-14,-5,.,.
COc1ccc(C2(c3ccc(OC)cc3)NC(=O)N(CC(=O)Nc3ccc(OC(F)F)cc3)C2=O)cc1,-1,23,-3,-5,4,.,.
Cc1ccc(/C(N)=N/OC(=O)CCC2CCCC2)cc1,7,5,13*,1,0,-2,0
COc1cc(-c2ccc(=O)[nH]n2)ccc1OC(F)F,4,27,16*,-6,-15,34*,0
CC12CCC(C/C1=N\N=C1\NC(=O)/C(=C\c3ccc(Cl)cc3)S1)C2(C)C (configuration not stated),-3,-1,17*,0,-9,-16,34*
Cc1ccsc1/C=C1/SC(=O)N(CC(=O)N2CCOCC2)C1=O,-7,37,3,-16,8,.,.
Nc1ccn([C@@H]2O[C@H](CNC(=O)[C@@H](N)CSCc3ccccc3)[C@@H](O)[C@H]2O)c(=O)n1,.,.,4,.,.,.,.
COc1ccc(NCc2nnc(SCC(=O)Nc3ccccc3)n2C)cc1,-10,11,.,-7,-4,-1,0
Cc1cc(NC(=O)COC(=O)C(Cc2ccccc2)NC(=O)c2ccco2)no1 (configuration not stated),-7,16,13*,-4,-1,14*,0
Cc1cc(C)nc(N2C(=O)CC(C(=O)O)NC2=NCCc2c[nH]c3ccccc23)n1 (configuration not stated),-21,9,14*,3,-9,1,0

# Assay outcomes as filed in PubChem BioAssay.
